rRNA inh HTS = inhibits bacterial ribosomal RNA function over humanized ribosomes; E. coli WT GFP vs humanized-ribosome RFP mutants, fluorescence, 24 h; active compounds read low; DMSO median 0, no signal -100; GFP signal change (wild-type ribosome), % (no concentration beside the values); 1.6% of 350,000 active; AID 720706;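 active means significant combined selectivity score with lowered wild-type GFP, culture density cut under 30%, mutant RFP and density less affected; inactive means any of these conditions unmet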
dFosB act-1 = activators of mouse delta FosB homodimer; P13346; purified delta FosB, TAMRA-CDK5 oligo fluorescence polarization; percent of positive-control signal above neutral wells; activation, % at 25 µM; 0.99% of 340,000 active; AID 493131;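 active means mean activation above about 17%, with every replicate also reaching it, limit read from the data, passing the limit was not always enough; inconclusive means only one of the two conditions met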
Target sequence (P13346 whole entry, looked up): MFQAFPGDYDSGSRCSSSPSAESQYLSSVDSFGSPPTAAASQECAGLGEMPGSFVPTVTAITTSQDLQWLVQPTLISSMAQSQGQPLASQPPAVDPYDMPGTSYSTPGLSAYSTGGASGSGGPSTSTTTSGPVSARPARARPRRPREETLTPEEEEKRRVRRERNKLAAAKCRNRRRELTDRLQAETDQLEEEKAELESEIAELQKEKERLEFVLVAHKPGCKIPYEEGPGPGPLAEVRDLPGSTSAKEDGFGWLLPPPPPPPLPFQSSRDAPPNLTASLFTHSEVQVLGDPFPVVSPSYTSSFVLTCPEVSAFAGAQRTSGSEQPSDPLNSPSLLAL
SR-BI uptake up = activators of SR-BI mediated HDL lipid uptake. CHO ldlA[mSR-BI] cells, DiI-HDL uptake fluorescence, 3 h; 100 = double the neutral-control signal. activation, % at 12.5 µM. 0.096% of 320,000 active;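 active means mean replicate activation of at least 60% and every replicate at or above 60%; inconclusive means mean or all-replicate condition met, but not both; inactive means mean below 60% and not all replicates reaching 60%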;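 further: 0% = median plate neutral-control signal and 100% = twice that signal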
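Test system: SR-BI-overexpressing, LDLR-lacking CHO cells. Measured by: DiI fluorescence, bottom read. Medium: Ham's F12 with 0.5% BSA, HEPES 25 mM, pH 7.4. Timing: 3 h uptake period with compound, 37 °C.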
XiGFP reactiv = X-chromosome reactivation activator | activation, % at 7.58 µM | 0.055% of 360,000 active | XiGFP mouse fibroblasts, % GFP-positive cells imaging, 3 d; cells co-treated with 5-aza-dC sensitizer; scaled so ellipticine positive control = 100%;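 active means mean normalized replicate activation at least 10% and every replicate at or above 10%; inconclusive means only one of the two criteria met; inactive means mean below 10% and not all replicates reach 10%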;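 further: 0% = median of on-plate neutral control wells and 100% = ellipticine 6 µM median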
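material = 68-5-11 XiGFP fibroblast line | medium = DMEM plus 5-aza-dC sensitizer | schedule = 3 days compound exposure | benchmarks = positive control ellipticine, 6 µM final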
PvdQ inh = blocks Pseudomonas aeruginosa PvdQ acylase activity; purified PvdQ acylase, fluorescence plate reader; inhibition, % at 10 µM; AID 488965; 0.063% of 340,000 active; in the data active means inhibition above about 30%, passing the limit was not always enough; inconclusive means no clear call, values can overlap the other calls;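 further: 0% = vehicle neutral wells and 100% = reference inhibitor wells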
SR-BI DiI inh = blocks mouse SR-BI lipid uptake from DiI-HDL. 0.96% of 320,000 active. ldlA[mSR-BI] CHO cells, DiI-HDL uptake fluorescence, 3 h. inhibition, % at 12.5 µM. Q61009;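 active means mean replicate inhibition of at least 70% and a set share of replicates each scoring 70 or more; inconclusive means meets just one of the two criteria; inactive means fails both criteria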;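 further: 0% = median of neutral control wells and 100% = median of positive control wells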
dFosB act-2 = delta FosB (mouse) homodimer activation; shares compounds with dFosB act-1; AID 588690; purified delta FosB, TAMRA-CDK5 oligo fluorescence polarization; normalised: neutral wells 0, positive control 100; activation, % at 24.9 µM; 2,400 tested, under 10 active;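 active means highest replicate activation at or above 34% and every replicate reaching that threshold; inconclusive means meets only one of the two criteria; inactive means meets neither criterion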;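 further: higher polarization means more probe DNA bound by delta FosB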
* hit, by the source's call. Most compounds without a hit are left out; they make up all but 2.6% or so of the library.

Screening O=C(Nc1cccnc1)c1cc(-c2ccc(Cl)cc2Cl)on1 returned rRNA inh HTS 2, dFosB act-1 62*, SR-BI uptake up 15, XiGFP reactiv 0, PvdQ inh -14, SR-BI DiI inh -15 and dFosB act-2 2.
For Cc1ccc(NNC(=O)C(O)(c2cccc(C(F)(F)F)c2)c2cccc(C(F)(F)F)c2)cc1 the results were dFosB act-1 77*, SR-BI uptake up -11, XiGFP reactiv 0, PvdQ inh 0, SR-BI DiI inh 11 and dFosB act-2 0.
For C[C@H](CO)N1C[C@H](C)[C@H](CN(C)Cc2ccccc2)Oc2c(NC(=O)c3ccncc3)cccc2C1=O the results were rRNA inh HTS 2 and XiGFP reactiv 0.
Screening COc1ccc(/C=N/NC(=O)c2ccc(COc3cccc4cccnc34)cc2)cc1OC returned rRNA inh HTS 8, dFosB act-1 19*, SR-BI uptake up -74, XiGFP reactiv 0, PvdQ inh -2, SR-BI DiI inh inconclusive and dFosB act-2 -1.
`O=C(NCCC1=CCCCC1)C1CCC(CNc2nc(=S)[nH]c3ccccc23)CC1` (stereo not given) gave rRNA inh HTS 14, dFosB act-1 23*, SR-BI uptake up -7, XiGFP reactiv 0, PvdQ inh -7, SR-BI DiI inh 7 and dFosB act-2 2.
Screening O=S(=O)(c1ccc2c(c1)OCO2)N1CCN(c2nnnn2-c2ccccc2)CC1 returned dFosB act-1 25*, SR-BI uptake up 20, PvdQ inh -5, SR-BI DiI inh -20 and dFosB act-2 1.
For CCc1nnc(NC(=O)CSc2ccc(-c3nc4ccccc4[nH]3)cn2)s1 the results were dFosB act-1 48*, SR-BI uptake up 24, PvdQ inh 0, SR-BI DiI inh -24 and dFosB act-2 5.
O=C1CN(c2nc(-c3cccs3)nc3sc4c(c23)CCCC4)CCN1 was read as rRNA inh HTS -29, dFosB act-1 -8, SR-BI uptake up -29, XiGFP reactiv 0, PvdQ inh 0 and SR-BI DiI inh 29.
Cn1c(=O)oc2cc(S(=O)(=O)N3CCCC(C(=O)NCc4ccc5c(c4)OCO5)C3)ccc21 (stereo not given) was read as rRNA inh HTS 15, dFosB act-1 46*, SR-BI uptake up 8, XiGFP reactiv 0, PvdQ inh -14, SR-BI DiI inh -8 and dFosB act-2 2.
For O=C(Cn1nnc(-c2ccccc2)n1)NNC(=O)c1ccc(Br)cc1 the results were rRNA inh HTS 5, dFosB act-1 36*, SR-BI uptake up 22, XiGFP reactiv 0, PvdQ inh -8, SR-BI DiI inh -22 and dFosB act-2 2.
O=C(NCc1ccccc1Cl)C1CCC(CNc2nc(=S)[nH]c3ccccc23)CC1 (stereo not given) was read as rRNA inh HTS 1, dFosB act-1 71*, SR-BI uptake up -60, XiGFP reactiv 0, PvdQ inh -7, SR-BI DiI inh 60 and dFosB act-2 1.
Screening CCc1nnc(NC(=O)c2ccc(-c3cccc(C(F)(F)F)c3)o2)s1 returned dFosB act-1 19*, SR-BI uptake up -2, PvdQ inh -10, SR-BI DiI inh 2 and dFosB act-2 3.
For COc1cc(OC)c(OC)cc1CN1CCc2ccccc2C1 the results were rRNA inh HTS 13, dFosB act-1 1, SR-BI uptake up 7, PvdQ inh 6 and SR-BI DiI inh -7.
CN(CC(=O)Nc1ccc(Cl)c(C(F)(F)F)c1)C(=O)c1cc(=O)c2ccccc2o1 was read as rRNA inh HTS 3, dFosB act-1 33*, SR-BI uptake up -5, XiGFP reactiv 0, PvdQ inh -4, SR-BI DiI inh 5 and dFosB act-2 0.
For O=C(O)CSCC(=O)Nc1ccc(C2CCCCC2)cc1 the results were dFosB act-1 2, SR-BI uptake up -10, PvdQ inh -3 and SR-BI DiI inh 10.
`CCOC(=O)c1cnc2ccc(OCC)cc2c1NCCN1CCOCC1` gave rRNA inh HTS -21, dFosB act-1 -6, SR-BI uptake up -16, XiGFP reactiv 0, PvdQ inh 1 and SR-BI DiI inh 16.
Screening Cc1csc(NC(=O)CN2C(=O)C3CC=CCC3C2=O)n1 (stereo not given) returned dFosB act-1 -4, SR-BI uptake up -3, PvdQ inh -13 and SR-BI DiI inh 3.
Screening CN(C)CCSc1nc(N)c2c3c(sc2n1)CN(C)CC3 returned dFosB act-1 25*, SR-BI uptake up 11, PvdQ inh -7, SR-BI DiI inh -11 and dFosB act-2 2.
c1ccc(C2CCCN(Cc3nc(CC4CC4)no3)CC2)cc1 (stereo not given) was read as rRNA inh HTS -17, dFosB act-1 -2, SR-BI uptake up -4, XiGFP reactiv 0, PvdQ inh -2 and SR-BI DiI inh 4.
For CCOC(=O)c1ccc(S(=O)(=O)NNC(=O)COc2ccc(C)cc2)cc1 the results were dFosB act-1 61*, SR-BI uptake up 27, XiGFP reactiv -1, PvdQ inh -13, SR-BI DiI inh -27 and dFosB act-2 4.
Screening CC(=O)N(c1ccccc1C)S(=O)(=O)c1ccc(Cl)cc1 returned rRNA inh HTS -23, dFosB act-1 1, SR-BI uptake up 5, XiGFP reactiv 0, PvdQ inh -8 and SR-BI DiI inh -5.
For O=[N+]([O-])c1ccc(Nc2nc(NC3CCCCC3)nc(N3CCCC3)n2)cc1 the results were rRNA inh HTS 3, dFosB act-1 48*, SR-BI uptake up -73, XiGFP reactiv 0, PvdQ inh 14, SR-BI DiI inh inconclusive and dFosB act-2 3.
COc1ccc(C(=O)C(CN2CCCC2)c2ccccc2)cc1 (stereo not given) was read as dFosB act-1 -8, SR-BI uptake up 12, PvdQ inh -13 and SR-BI DiI inh -12.
`CCn1cc(C(=O)NCCCOC)c2cc(OC)c(OC)cc2c1=O` gave dFosB act-1 -8, SR-BI uptake up -2, PvdQ inh -13 and SR-BI DiI inh 2.
For O=C(COc1cc2oc(=O)c3c(c2cc1Cl)CCC3)NCC1CCC(C(=O)O)CC1 (stereo not given) the results were rRNA inh HTS 7, dFosB act-1 -5, SR-BI uptake up 4, XiGFP reactiv 0, PvdQ inh -13 and SR-BI DiI inh -4.
`N#Cc1cn(CC(=O)NCc2cccnc2)c2ccccc12` gave rRNA inh HTS 9, dFosB act-1 -3, SR-BI uptake up 11, PvdQ inh 6 and SR-BI DiI inh -11.

Screening data as filed in PubChem BioAssay.
